Source: ChEMBL document CHEMBL5303300, “EUbOPEN Chemogenomics Library - Multiplex” (2023)
“And” between values parts separate entries of the source, which are not always exact repeats. Identical values can stand only once.

Test system: HEK-293T
Assay: Multiplex assay against HEK293T
Assay type: toxicity, cell-based
Conditions: human, number of replicates 2
Procedure, shortened: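 Live cells carried four stains from seeding: Hoechst33342, BioTracker Green Microtubule Cytoskeleton Dye, MitoTracker Red and Annexin V Alexa Fluor 680. They were imaged on a CQ1 microscope at 37°C and 5% CO2 after compound addition. Using CellPathfinder machine-learning gating, cells were split into Hoechst high-intensity objects or normal cells, normal cells into healthy, pyknosed or fragmented nuclei, and pyknosed cells into mitotic or apoptotic; tubulin, mitochondrial-mass and membrane-permeability phenotypes are per cents of healthy-nucleus cells.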

[1] = 12 h, 1 µM, compound concentration 1 uM
[2] = 12 h, 10 µM, compound concentration 10 uM
[3] = 24 h, 1 µM, compound concentration 1 uM
[4] = 24 h, 10 µM, compound concentration 10 uM
[5] = 48 h, 1 µM, compound concentration 1 uM
[6] = 48 h, 10 µM, compound concentration 10 uM

SMILES: CN(C)C/C=C/C(=O)Nc1ccc(C(=O)Nc2cccc(Nc3ncc(Cl)c(-c4c[nH]c5ccccc45)n3)c2)cc1
- Population Apoptotic (%) [1]: 42% and 60%
- Population Fragmented Nuclei (%) [1]: 2% and 4%
- Population Healthy Nuclei (%) [1]: 51% and 52%
- Population Hoechst High Intensity Objects (%) [1]: 23% and 21%
- Population Membrane Permeable-Phenotype (%) [1]: 9% and 14%
- Population Mitochondria Different-Phenotype (%) [1]: 37% and 41%
- Population Mitotic Cells (%) [1]: 57% and 40%
- Population Normal (%) [1]: 76% and 78%
- Population Pyknosed Nuclei (%) [1]: 46% and 43%
- Population Tubulin-Different-Phenotype (%) [1]: 89% and 83%
- Total Cell Count [1]: 442 and 379
- Population Apoptotic (%) [2]: 52% and 73%
- Population Fragmented Nuclei (%) [2]: 3% and 2%
- Population Healthy Nuclei (%) [2]: 61% and 57%
- Population Hoechst High Intensity Objects (%) [2]: 17% and 19%
- Population Membrane Permeable-Phenotype (%) [2]: 10% and 5%
- Population Mitochondria Different-Phenotype (%) [2]: 26% and 31%
- Population Mitotic Cells (%) [2]: 47% and 26%
- Population Normal (%) [2]: 82% and 80%
- Population Pyknosed Nuclei (%) [2]: 35% and 40%
- Population Tubulin-Different-Phenotype (%) [2]: 91% and 95%
- Total Cell Count [2]: 459 and 452
- Population Apoptotic (%) [3]: 61% and 75%
- Population Fragmented Nuclei (%) [3]: 4% and 5%
- Population Healthy Nuclei (%) [3]: 43% and 50%
- Population Hoechst High Intensity Objects (%) [3]: 24% and 23%
- Population Membrane Permeable-Phenotype (%) [3]: 10% and 5%
- Population Mitochondria Different-Phenotype (%) [3]: 44% and 45%
- Population Mitotic Cells (%) [3]: 38% and 24%
- Population Normal (%) [3]: 75% and 76%
- Population Pyknosed Nuclei (%) [3]: 51% and 43%
- Population Tubulin-Different-Phenotype (%) [3]: 84% and 77%
- Total Cell Count [3]: 394 and 349
- Population Apoptotic (%) [4]: 67% and 83%
- Population Fragmented Nuclei (%) [4]: 6% and 4%
- Population Healthy Nuclei (%) [4]: 49% and 46%
- Population Hoechst High Intensity Objects (%) [4]: 19% and 20%
- Population Membrane Permeable-Phenotype (%) [4]: 9% and 3%
- Population Mitochondria Different-Phenotype (%) [4]: 22% and 35%
- Population Mitotic Cells (%) [4]: 32% and 16%
- Population Normal (%) [4]: 80% and 79%
- Population Pyknosed Nuclei (%) [4]: 43% and 48%
- Population Tubulin-Different-Phenotype (%) [4]: 87% and 94%
- Total Cell Count [4]: 472 and 454
- Population Apoptotic (%) [5]: 79% and 73%
- Population Fragmented Nuclei (%) [5]: 8% and 7%
- Population Healthy Nuclei (%) [5]: 49% and 42%
- Population Hoechst High Intensity Objects (%) [5]: 20% and 22%
- Population Membrane Permeable-Phenotype (%) [5]: 3% and 7%
- Population Mitochondria Different-Phenotype (%) [5]: 43% and 55%
- Population Mitotic Cells (%) [5]: 20% and 26%
- Population Normal (%) [5]: 79% and 77%
- Population Pyknosed Nuclei (%) [5]: 42% and 49%
- Population Tubulin-Different-Phenotype (%) [5]: 63% and 74%
- Total Cell Count [5]: 354 and 385
- Population Apoptotic (%) [6]: 79% and 85%
- Population Fragmented Nuclei (%) [6]: 8% and 7%
- Population Healthy Nuclei (%) [6]: 36% and 31%
- Population Hoechst High Intensity Objects (%) [6]: 21% and 19%
- Population Membrane Permeable-Phenotype (%) [6]: 7% and 3%
- Population Mitochondria Different-Phenotype (%) [6]: 33% and 41%
- Population Mitotic Cells (%) [6]: 20% and 14%
- Population Normal (%) [6]: 78% and 80%
- Population Pyknosed Nuclei (%) [6]: 54% and 60%
- Population Tubulin-Different-Phenotype (%) [6]: 82% and 97%
- Total Cell Count [6]: 449 and 445

SMILES: CCCCOc1c(C(=O)c2c(F)cc(C)cc2F)c[nH]c2nncc1-2
- Population Apoptotic (%) [1]: 54% and 43%
- Population Fragmented Nuclei (%) [1]: 3% and 2%
- Population Healthy Nuclei (%) [1]: 87% and 86%
- Population Hoechst High Intensity Objects (%) [1]: 7% and 6%
- Population Membrane Permeable-Phenotype (%) [1]: 3% and 4%
- Population Mitochondria Different-Phenotype (%) [1]: 11% and 7%
- Population Mitotic Cells (%) [1]: 45% and 56%
- Population Normal (%) [1]: 92% and 93%
- Population Pyknosed Nuclei (%) [1]: 9% and 11%
- Population Tubulin-Different-Phenotype (%) [1]: 58% and 46%
- Total Cell Count [1]: 782 and 748
- Population Apoptotic (%) [2]: 50% and 64%
- Population Fragmented Nuclei (%) [2]: 3%
- Population Healthy Nuclei (%) [2]: 85% and 81%
- Population Hoechst High Intensity Objects (%) [2]: 10% and 11%
- Population Membrane Permeable-Phenotype (%) [2]: 7% and 4%
- Population Mitochondria Different-Phenotype (%) [2]: 17%
- Population Mitotic Cells (%) [2]: 50% and 35%
- Population Normal (%) [2]: 89% and 88%
- Population Pyknosed Nuclei (%) [2]: 11% and 14%
- Population Tubulin-Different-Phenotype (%) [2]: 77% and 74%
- Total Cell Count [2]: 766 and 710
- Population Apoptotic (%) [3]: 34% and 50%
- Population Fragmented Nuclei (%) [3]: 7% and 5%
- Population Healthy Nuclei (%) [3]: 85%
- Population Hoechst High Intensity Objects (%) [3]: 10% and 11%
- Population Membrane Permeable-Phenotype (%) [3]: 1% and 3%
- Population Mitochondria Different-Phenotype (%) [3]: 4% and 5%
- Population Mitotic Cells (%) [3]: 65% and 50%
- Population Normal (%) [3]: 89% and 88%
- Population Pyknosed Nuclei (%) [3]: 7% and 8%
- Population Tubulin-Different-Phenotype (%) [3]: 32% and 46%
- Total Cell Count [3]: 1018 and 1015
- Population Apoptotic (%) [4]: 59% and 67%
- Population Fragmented Nuclei (%) [4]: 5%
- Population Healthy Nuclei (%) [4]: 82% and 83%
- Population Hoechst High Intensity Objects (%) [4]: 9% and 10%
- Population Membrane Permeable-Phenotype (%) [4]: 3% and 2%
- Population Mitochondria Different-Phenotype (%) [4]: 5%
- Population Mitotic Cells (%) [4]: 40% and 32%
- Population Normal (%) [4]: 90% and 89%
- Population Pyknosed Nuclei (%) [4]: 11%
- Population Tubulin-Different-Phenotype (%) [4]: 57% and 52%
- Total Cell Count [4]: 954 and 851
- Population Fragmented Nuclei (%) [5]: 17% and 10%
- Population Healthy Nuclei (%) [5]: 79% and 86%
- Population Hoechst High Intensity Objects (%) [5]: 16%
- Population Membrane Permeable-Phenotype (%) [5]: 4% and 2%
- Population Mitochondria Different-Phenotype (%) [5]: 1% and 2%
- Population Mitotic Cells (%) [5]: 88% and 65%
- Population Normal (%) [5]: 83%
- Population Pyknosed Nuclei (%) [5]: 2% and 3%
- Population Tubulin-Different-Phenotype (%) [5]: 24% and 36%
- Total Cell Count [5]: 1720 and 1259
- Population Apoptotic (%) [6]: 41% and 63%
- Population Fragmented Nuclei (%) [6]: 13% and 10%
- Population Healthy Nuclei (%) [6]: 82% and 86%
- Population Hoechst High Intensity Objects (%) [6]: 12%
- Population Membrane Permeable-Phenotype (%) [6]: 4% and 1%
- Population Mitochondria Different-Phenotype (%) [6]: 4% and 5%
- Population Mitotic Cells (%) [6]: 58% and 36%
- Population Normal (%) [6]: 87%
- Population Pyknosed Nuclei (%) [6]: 3% and 2%
- Population Tubulin-Different-Phenotype (%) [6]: 46% and 47%
- Total Cell Count [6]: 1114 and 939

SMILES: CS(=O)(=O)c1ccc(NC(=O)c2cccc(COc3ccc(Br)cc3CNCCO)c2)c(Cl)c1.O=CO
- Population Healthy Nuclei (%) [1]: 83%
- Population Mitotic Cells (%) [1]: 47% and 41%
- Population Pyknosed Nuclei (%) [1]: 14%
- Total Cell Count [1]: 651 and 549
- Population Healthy Nuclei (%) [2]: 84% and 82%
- Population Mitotic Cells (%) [2]: 37% and 33%
- Total Cell Count [2]: 462
- Population Healthy Nuclei (%) [3]: 85% and 84%
- Population Mitotic Cells (%) [3]: 46%
- Population Pyknosed Nuclei (%) [3]: 8% and 10%
- Total Cell Count [3]: 981 and 842
- Population Healthy Nuclei (%) [4]: 82% and 80%
- Population Mitotic Cells (%) [4]: 33% and 32%
- Population Pyknosed Nuclei (%) [4]: 16%
- Total Cell Count [4]: 436 and 479
- Population Healthy Nuclei (%) [5]: 84% and 85%
- Population Mitotic Cells (%) [5]: 74% and 85%
- Population Pyknosed Nuclei (%) [5]: 4% and 3%
- Total Cell Count [5]: 1426 and 1953
- Population Healthy Nuclei (%) [6]: 84% and 85%
- Population Mitotic Cells (%) [6]: 21%
- Population Pyknosed Nuclei (%) [6]: 10% and 9%
- Total Cell Count [6]: 560 and 607
